The results in this text go back to ChEMBL document CHEMBL3351998, “Discovery of potent and specific dihydroisoxazole inhibitors of human transglutaminase 2” (J Med Chem, 2014).

For data set [1], the target named is T1, Protein-glutamine gamma-glutamyltransferase (Homo sapiens) (UniProt P21980).
T1 sequence (whole entry): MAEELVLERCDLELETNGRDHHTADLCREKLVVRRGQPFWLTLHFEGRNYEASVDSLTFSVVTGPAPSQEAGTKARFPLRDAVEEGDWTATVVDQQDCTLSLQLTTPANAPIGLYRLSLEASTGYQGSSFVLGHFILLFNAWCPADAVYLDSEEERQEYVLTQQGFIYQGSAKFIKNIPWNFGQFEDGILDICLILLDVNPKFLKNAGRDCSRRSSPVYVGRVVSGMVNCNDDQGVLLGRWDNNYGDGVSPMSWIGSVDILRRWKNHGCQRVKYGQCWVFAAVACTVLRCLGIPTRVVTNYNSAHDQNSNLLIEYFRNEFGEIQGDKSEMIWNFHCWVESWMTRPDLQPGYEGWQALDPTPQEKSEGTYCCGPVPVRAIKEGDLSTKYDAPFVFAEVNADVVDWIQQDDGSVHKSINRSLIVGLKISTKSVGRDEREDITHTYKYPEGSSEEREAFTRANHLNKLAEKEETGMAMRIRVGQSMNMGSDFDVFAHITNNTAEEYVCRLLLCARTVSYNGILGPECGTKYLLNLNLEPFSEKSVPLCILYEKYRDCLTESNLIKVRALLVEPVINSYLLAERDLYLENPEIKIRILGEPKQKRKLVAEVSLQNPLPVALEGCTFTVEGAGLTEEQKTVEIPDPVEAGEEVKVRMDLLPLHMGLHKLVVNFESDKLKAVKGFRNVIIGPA
Put plainly: Inhibition of human transglutaminase 2 using ((benzyloxy)carbony l)-L-glutaminylglycine peptide substrate assessed as Kinh/Ki ratio by GDH coupled assay. The method, boiled down:
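Human TG2 (V224G variant) or codon-optimized murine TG2, E. coli-expressed, final ~0.34 and 0.22 μM respectively. Buffer: 200 mM MOPS pH 7.2, 5 mM CaCl2, 10 mM α-ketoglutarate, 300 μM NADH, 36 U/mL bovine GDH. Z-Gln-Gly at 10/20 mM. Inhibitors typically at 100/33.3/11.1/3.7 μM, 1% DMSO, added after ≥5 min pre-equilibration. A340 progress curves fitted to exponential decay; kinh/Ki from irreversible inhibition model.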

Data set [2] deals with T2, Protein-glutamine gamma-glutamyltransferase E (Homo sapiens) (UniProt Q08188).
T2 sequence (whole entry): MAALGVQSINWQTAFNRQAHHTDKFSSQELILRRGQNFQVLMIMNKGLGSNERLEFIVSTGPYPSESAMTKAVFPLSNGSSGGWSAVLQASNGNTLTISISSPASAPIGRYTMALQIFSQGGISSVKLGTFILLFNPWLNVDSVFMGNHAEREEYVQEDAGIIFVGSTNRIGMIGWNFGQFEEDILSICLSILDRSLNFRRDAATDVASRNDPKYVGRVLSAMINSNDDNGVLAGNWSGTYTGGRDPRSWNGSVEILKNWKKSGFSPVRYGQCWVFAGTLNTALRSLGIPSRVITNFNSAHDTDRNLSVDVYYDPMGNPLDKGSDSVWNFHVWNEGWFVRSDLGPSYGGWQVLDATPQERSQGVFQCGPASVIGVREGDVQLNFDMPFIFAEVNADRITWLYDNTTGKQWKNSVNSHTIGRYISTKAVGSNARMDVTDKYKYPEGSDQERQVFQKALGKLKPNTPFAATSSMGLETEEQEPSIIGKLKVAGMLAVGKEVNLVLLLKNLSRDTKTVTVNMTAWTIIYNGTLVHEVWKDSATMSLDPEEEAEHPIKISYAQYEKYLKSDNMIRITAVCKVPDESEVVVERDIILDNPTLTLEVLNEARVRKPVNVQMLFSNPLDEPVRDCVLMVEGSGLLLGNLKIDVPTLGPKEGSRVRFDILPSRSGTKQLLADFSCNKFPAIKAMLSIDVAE
The data set is described as follows: Inhibition of human transglutaminase 3 using ((benzyloxy)carbonyl)-L-glutaminyl-L-serine peptide substrate assessed as Kinh/Ki ratio by GDH coupled assay. In a few lines:
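His-tagged human TG3 activated by cathepsin L (1 μg per 25 μg TG3, MES pH 6.0, 30 min), then quenched with 50 μM E64 for 10 min. Final TG3 ~0.43 μM in 200 mM MOPS pH 7.2, 5 mM CaCl2, 10 mM α-ketoglutarate, 300 μM NADH, 36 U/mL GDH. Z-Gln-Ser at 20/40 mM. Enzyme pre-equilibrated 30 min before inhibitors (typically 100/33.3/11.1/3.7 μM) were added. A340 curves fitted; kinh/Ki from irreversible model.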

Data set [3] has as its target T3, Coagulation factor XIII A chain (Homo sapiens) (UniProt P00488).
T3 sequence (whole entry): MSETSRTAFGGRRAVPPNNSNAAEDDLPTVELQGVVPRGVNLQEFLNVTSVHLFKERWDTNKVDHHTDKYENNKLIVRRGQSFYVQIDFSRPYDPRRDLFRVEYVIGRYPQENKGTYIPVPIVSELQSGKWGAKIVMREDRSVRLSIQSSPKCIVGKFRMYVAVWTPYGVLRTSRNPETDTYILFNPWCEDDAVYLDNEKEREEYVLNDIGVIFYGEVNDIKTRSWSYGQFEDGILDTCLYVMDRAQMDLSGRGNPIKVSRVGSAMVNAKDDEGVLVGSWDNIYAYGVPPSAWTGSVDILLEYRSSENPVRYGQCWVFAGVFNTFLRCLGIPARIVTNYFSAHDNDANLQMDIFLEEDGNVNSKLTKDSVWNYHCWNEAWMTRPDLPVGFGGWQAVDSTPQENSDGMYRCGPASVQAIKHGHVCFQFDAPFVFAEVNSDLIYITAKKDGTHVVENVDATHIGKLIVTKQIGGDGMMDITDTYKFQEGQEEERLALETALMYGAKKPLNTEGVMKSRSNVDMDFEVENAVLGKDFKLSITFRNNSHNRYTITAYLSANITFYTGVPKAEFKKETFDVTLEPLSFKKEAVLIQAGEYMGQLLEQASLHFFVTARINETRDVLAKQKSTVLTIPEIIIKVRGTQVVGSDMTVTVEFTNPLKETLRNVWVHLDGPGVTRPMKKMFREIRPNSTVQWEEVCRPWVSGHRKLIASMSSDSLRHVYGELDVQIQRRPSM
The data set is described as follows: Inhibition of human factor 13a using QEQVSPLSLLK peptide substrate assessed as Kinh/Ki ratio by GDH coupled assay.

Data set [4] is described as follows: Half life in CD-1 mouse at 50 mg/kg, po. The arrangement: dose 50 mg/kg, route oral. As to conditions: in vivo. It is filed as ADME, organism-based. The method, boiled down:
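Male CD-1 mice (6−8 weeks, cohorts of five) fasted ~6 h, then gavaged (10 μL/g) with inhibitor mixtures at 50 mg/kg each compound. Vehicle: 25 mg/mL per compound in 1 M HCl/10% Tween-80/25% ethanol, diluted 5-fold into 0.94% methylcellulose in 250 mM trisodium citrate. Blood sampled at 5, 20 (saphenous) and 60 min (cardiac). Plasma quantified by LC-MS (ESI-QTOF) against standard curves.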

Usually half-life stands for the time needed for the level to fall by half in the phase considered.

As to `O=C(N[C@@H]1C[C@@H](C(=O)NC[C@@H]2CC(Br)=NO2)N(C(=O)OCc2cnc3ccccc3c2)C1)c1cccnc1`, the Ratio was 108 in data set [1], under 1 in data set [2] and 10.6 in data set [3]. This compound also registered a half-life in data set [4] of 15 min.
On the same counts, the results for `O=C(NC[C@@H]1CC(Br)=NO1)[C@@H]1C[C@H](F)CN1C(=O)OCc1cnc2ccccc2c1` are 13.4, under 1, 7 and 15 min.
The like results for `O=C(NC[C@@H]1CC(Br)=NO1)[C@@H]1C[C@@H](O)CN1C(=O)OCc1cnc2ccccc2c1` were, in that order, 12.5, under 1, 11.1 and 15 min.
The like results for `O=C(NC[C@@H]1CC(Br)=NO1)[C@@H]1C[C@@H](OCc2ccccc2)CN1C(=O)OCc1cnc2ccccc2c1` were, in that order, 13.8, under 1, 15.5 and 15 min.
Turning to `O=C(NC[C@@H]1CC(Br)=NO1)[C@@H]1C[C@@H](c2ccccc2)CN1C(=O)OCc1cnc2ccccc2c1`, the results for the Ratio in data set [1], in data set [2] and in data set [3] were 48.6, under 1 and 25.4, respectively. In data set [4], this compound displayed a half-life of 15 min.
Regarding `O=C(NC[C@@H]1CC(Br)=NO1)[C@@H]1CCCN1C(=O)OCc1cnc2ccccc2c1`, the Ratio in data set [1] is 16.9; in data set [2], under 1; in data set [3], 8.3. In data set [4], this compound displayed a half-life of 15 min.
For `O=C(N[C@@H]1C[C@@H](C(=O)NC[C@@H]2CC(Br)=NO2)N(C(=O)OCc2cnc3ccccc3c2)C1)c1ccc(O)cc1`, the Ratio in data set [1] was 56.4; in data set [2], under 1; in data set [3] it was 9.4. The half-life in data set [4] was 15 min.
On the same counts, the results for `O=C(NC[C@@H]1CC(Br)=NO1)[C@@H]1C[C@@H](c2ccc(O)cc2)CN1C(=O)OCc1cnc2ccccc2c1` are 91.1, under 1, 38.7 and 15 min.
